The RNAGym collection of RNA variant scans (doi:10.1126/science.aae0568)
Fewer inactive variants are shown than the library holds.

B1: tRNA (parent)
chain: GUUCCGUUGGCGUAAUGGUAACGCGUCUCCCUCCUAAGGAGAAGACUGCGGGUUCGAGUCCCGUACGGAACG

Variants of: B1
Experiment: yeast fitness relative to wild type (ratio to wild type); higher = fitter; tRNA-Arg(CCU), competitive growth, 37 C, YPD
Procedure, shortened: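 Start and end populations of a pooled competition were compared by 100-nucleotide paired-end sequencing of gene amplicons. The Saccharomyces cerevisiae strains carried tRNA-Arg(CCU) gene variants at the native genomic locus, synthesised with a 3% per-site mutation rate at 69 sites, and competed in YPD at 37°C for 24 hours in six parallel replicates. Darwinian fitness relative to wild type was based on the change in genotype frequencies. Genotypes required ≥ 100 starting reads, and estimates < 0.5 were set to 0.5.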

Q: For A37U C49U C61G, which yeast fitness is on record?
A: The yeast fitness was at most 0.5.

Q: For A37U U59C, which yeast fitness is on record?
A: The yeast fitness was 0.721.

Q: For U35C U54C, which yeast fitness is on record?
A: Its yeast fitness is 0.696.

Q: For U35C A45C, which yeast fitness is on record?
A: Its yeast fitness is 0.862.

Q: For A37U U53G G56A A70C, which yeast fitness is on record?
A: The yeast fitness was at most 0.5.

Q: Which yeast fitness does the source give for A37U A70U here?
A: Its yeast fitness is 0.655.

Q: For U35C A37C G39A, which yeast fitness is on record?
A: Its yeast fitness is at most 0.5.

Q: With G38A A40U G50C C60G A70G as the variant, how does the yeast fitness read?
A: The yeast fitness was 0.526.

Q: For A37G G51C, which yeast fitness is on record?
A: The yeast fitness was 0.601.

Q: With A36C A45C as the variant, how does the yeast fitness read?
A: Its yeast fitness is 0.763.

Q: For A37C A70G, which yeast fitness is on record?
A: The yeast fitness was 0.769.

Q: For A36G A37U A69C, which yeast fitness is on record?
A: The yeast fitness was 0.663.

Q: With G38A A69C as the variant, how does the yeast fitness read?
A: The yeast fitness was 0.847.

Q: With G38C G39C C46U A69U as the variant, how does the yeast fitness read?
A: The yeast fitness was at most 0.5.

Q: Which yeast fitness does the source give for A37U G67A here?
A: Its yeast fitness is 0.724.

Q: For C34U A36G C55G A57U G67A, which yeast fitness is on record?
A: The yeast fitness was 0.568.

Q: With A37G C66U A69U as the variant, how does the yeast fitness read?
A: The yeast fitness was 0.674.

Q: With A37C G52C C66G as the variant, how does the yeast fitness read?
A: Its yeast fitness is at most 0.5.

Q: Which yeast fitness does the source give for C34G A57C here?
A: Its yeast fitness is at most 0.5.

Q: For A37G A70C, which yeast fitness is on record?
A: The yeast fitness was 0.76.

Q: With G38C G41C A42G A65G as the variant, how does the yeast fitness read?
A: The yeast fitness was 0.503.

Q: Which yeast fitness does the source give for U35G A42G U47A here?
A: The yeast fitness was at most 0.5.

Q: Which yeast fitness does the source give for A36C G41A U53C A70C here?
A: Its yeast fitness is 0.526.

Q: Which yeast fitness does the source give for A36U G48U C66A here?
A: Its yeast fitness is at most 0.5.

Q: With A37U A45U U47C C62G as the variant, how does the yeast fitness read?
A: Its yeast fitness is at most 0.5.

Q: Which yeast fitness does the source give for C34G G67A here?
A: The yeast fitness was 0.596.

Q: With C34U C55U as the variant, how does the yeast fitness read?
A: The yeast fitness was 0.569.

Q: For C34U C55A, which yeast fitness is on record?
A: The yeast fitness was 0.623.

Q: With C34U G58C A69U as the variant, how does the yeast fitness read?
A: The yeast fitness was at most 0.5.

Q: For A36G G38C U59A, which yeast fitness is on record?
A: The yeast fitness was at most 0.5.

Q: Which yeast fitness does the source give for A36C G63A here?
A: The yeast fitness was 0.704.

Q: Which yeast fitness does the source give for A36C A37G C49A here?
A: Its yeast fitness is 0.541.

Q: With U35C G41A A45U as the variant, how does the yeast fitness read?
A: The yeast fitness was 0.664.

Q: With G38A A42C U54C A69C as the variant, how does the yeast fitness read?
A: Its yeast fitness is at most 0.5.

Q: For C34G G41A A45G A57G C60G C62U, which yeast fitness is on record?
A: Its yeast fitness is at most 0.5.

Q: For C34G U54A U59C A65G A70G, which yeast fitness is on record?
A: Its yeast fitness is 0.84.

Q: Which yeast fitness does the source give for A36U A42U here?
A: Its yeast fitness is 0.71.

Q: Which yeast fitness does the source give for C34G C60G here?
A: The yeast fitness was 0.782.

Q: With C34U A40U A57U as the variant, how does the yeast fitness read?
A: Its yeast fitness is at most 0.5.

Q: For U35A, which yeast fitness is on record?
A: The yeast fitness was 0.715.

Q: Which yeast fitness does the source give for U35C here?
A: The yeast fitness was 0.817.

Q: For U35G, which yeast fitness is on record?
A: Its yeast fitness is 0.676.

Q: Which yeast fitness does the source give for A36G A37C A45C C46G here?
A: The yeast fitness was 0.554.

Q: For A37G A42U A65C A69C, which yeast fitness is on record?
A: Its yeast fitness is at most 0.5.

Q: Which yeast fitness does the source give for U35C A45C C49G G56A A57U G63A here?
A: The yeast fitness was at most 0.5.

Q: With U35G G38A G52C as the variant, how does the yeast fitness read?
A: The yeast fitness was 0.678.

Q: For U35A A36U C61U, which yeast fitness is on record?
A: The yeast fitness was at most 0.5.

Q: With A37C U47A as the variant, how does the yeast fitness read?
A: The yeast fitness was 0.674.

Q: Which yeast fitness does the source give for G38C A43G C60U C62U A70C here?
A: The yeast fitness was at most 0.5.

Q: With A37C C46U U59A as the variant, how does the yeast fitness read?
A: The yeast fitness was at most 0.5.

Q: Which yeast fitness does the source give for C34U G41C A69G here?
A: Its yeast fitness is at most 0.5.

Q: With C34G U53C C55G as the variant, how does the yeast fitness read?
A: Its yeast fitness is at most 0.5.

Q: Which yeast fitness does the source give for C34U C66G here?
A: Its yeast fitness is 0.56.

Q: Which yeast fitness does the source give for A37U A65C here?
A: The yeast fitness was 0.739.

Q: With C34G C49A as the variant, how does the yeast fitness read?
A: Its yeast fitness is 0.591.

Q: Which yeast fitness does the source give for G38C A57G here?
A: Its yeast fitness is 0.617.

Q: Which yeast fitness does the source give for A36G U54C C61U C66U here?
A: The yeast fitness was at most 0.5.

Q: With G38A G58C A70U as the variant, how does the yeast fitness read?
A: Its yeast fitness is 0.748.

Q: For A36U G44C, which yeast fitness is on record?
A: The yeast fitness was 0.629.

Q: Which yeast fitness does the source give for G38C C61G C66U A69U here?
A: Its yeast fitness is at most 0.5.

Q: With A36G A37U C55G as the variant, how does the yeast fitness read?
A: Its yeast fitness is 0.69.

Q: For A37C A40C G41C, which yeast fitness is on record?
A: Its yeast fitness is 0.579.

Q: For A36C G41A, which yeast fitness is on record?
A: The yeast fitness was 0.587.

Q: With A36U A40G as the variant, how does the yeast fitness read?
A: The yeast fitness was 0.549.

Q: For U35C G50A G67A, which yeast fitness is on record?
A: The yeast fitness was at most 0.5.

Q: For A36U A40U A57U G63A, which yeast fitness is on record?
A: Its yeast fitness is at most 0.5.

Q: Which yeast fitness does the source give for G38A G58C C66U here?
A: Its yeast fitness is 0.588.

Q: With A36C A57C A70G as the variant, how does the yeast fitness read?
A: The yeast fitness was 0.552.

Q: Which yeast fitness does the source give for G38C A40U U54C here?
A: Its yeast fitness is at most 0.5.

Q: With A37U A65C C66G as the variant, how does the yeast fitness read?
A: The yeast fitness was at most 0.5.

Q: With G38C C62U A65G as the variant, how does the yeast fitness read?
A: The yeast fitness was 0.502.

Q: With G38A A40G C49U C66A as the variant, how does the yeast fitness read?
A: The yeast fitness was at most 0.5.

Q: For G38A U47C, which yeast fitness is on record?
A: The yeast fitness was 0.837.

Q: With A36U C55U G56A as the variant, how does the yeast fitness read?
A: Its yeast fitness is 0.864.

Q: With A37G G44C A45C G50A C55G C66A as the variant, how does the yeast fitness read?
A: Its yeast fitness is at most 0.5.

Q: Which yeast fitness does the source give for C34G C60G C62U here?
A: Its yeast fitness is 0.65.

Q: Which yeast fitness does the source give for G38A A42C U54C C62G A65C C66A here?
A: The yeast fitness was at most 0.5.

Q: For U35C A37G C60U, which yeast fitness is on record?
A: The yeast fitness was at most 0.5.

Q: With A36G A45U C49U as the variant, how does the yeast fitness read?
A: The yeast fitness was 0.882.

Q: Which yeast fitness does the source give for A37C C60G here?
A: The yeast fitness was 0.562.

Q: With C34U G63A as the variant, how does the yeast fitness read?
A: Its yeast fitness is 0.624.

Q: With A37C C46U A69U as the variant, how does the yeast fitness read?
A: Its yeast fitness is 0.7.

Q: Which yeast fitness does the source give for A37C C46G A70C here?
A: The yeast fitness was 0.632.

Q: For A36G U47A, which yeast fitness is on record?
A: The yeast fitness was 0.789.
